Key:
[1] = Selectivity index, ratio of CC50 for african green monkey vero cells to IC50 for Herpes simplex viruses 1; format: functional
Outline: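 Selectivity index computed as CC50 (XTT assay in Vero cells, 72 h) divided by IC50 (plaque number reduction against HSV-1 in Vero cells).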

[2] = Cytotoxicity against african green monkey Vero cells after 72 hrs by XTT assay; format: cell-based; details: chlorocebus sabaeus
Outline: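 Vero cells (10⁴ cells/well; DMEM, 5% FBS, 37 °C, 5% CO2) exposed to a range of compound concentrations for 72 h. XTT (2.5 mg/mL final) added with PMS 32 µg/mL, 4 h incubation, absorbance read at 492 nm with 620 nm reference. CC50 obtained by linear regression of dose-response curves; acyclovir included.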

[3] = test system: Human alphaherpesvirus 1; experiment: Antiviral activity against 5 MOI Herpes simplex viruses 1 infected in vero cells after 24 hrs by viral plaque number reduction assay; format: functional, organism-based; details: Human alphaherpesvirus 1, Vero
Outline: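 Vero cells in 6-well plates infected with HSV-1 at MOI 5 for 1 h at 37 °C, then treated with test compounds. After 24 h infected cells lysed, supernatant harvested and titred by plaque assay. IC50 = concentration inhibiting 50% of plaque formation versus untreated controls. Acyclovir positive control. Triplicate independent experiments.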

[4] = test system: Human alphaherpesvirus 1; experiment: Antiviral activity against Herpes simplex viruses 1 infected in vero cells assessed as inhibition of viral replication at 50 uM after 72 hrs by XTT assay; format: functional; details: Human alphaherpesvirus 1, Vero
Outline: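 Vero monolayers (10⁴ cells/well) infected with HSV-1 at 100 CCID50/well for 1 h. Inoculum removed, cells washed, medium with 50 µM compound added; acyclovir 50 µM as control. After 72 h XTT/PMS added to measure protection from virus-induced cytopathic effect. Means of triplicate experiments.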

Structure (SMILES)	Ratio CC50/IC50 [1]	CC50 at 72 h [2]	IC50 [3]	inhibition at 50 µM [4]
Cc1c(C(=O)NNS(=O)(=O)c2ccccc2)nnn1Nc1ccccc1	80	1510 µM	19 µM	79%
Cc1ccc(S(=O)(=O)NNC(=O)c2nnn(Nc3ccccc3)c2C)cc1	–	–	–	37%
COc1ccc(S(=O)(=O)NNC(=O)c2nnn(Nc3ccccc3)c2C)cc1	–	–	–	54%
Cc1ccc(S(=O)(=O)NNC(=O)c2nnn(Nc3ccc(F)cc3)c2C)cc1	974	1270 µM	1.3 µM	88%
Cc1c(C(=O)NNS(=O)(=O)c2ccccc2)nnn1Nc1ccc(Cl)cc1	–	–	–	57%
Cc1c(C(=O)NNS(=O)(=O)c2ccccc2)nnn1Nc1ccc(Br)cc1	–	–	–	31%
Cc1ccc(S(=O)(=O)NNC(=O)c2nnn(Nc3ccc(Br)cc3)c2C)cc1	–	–	–	69%
COc1ccc(S(=O)(=O)NNC(=O)c2nnn(Nc3ccc(Br)cc3)c2C)cc1	26	971 µM	37 µM	77%
Cc1c(C(=O)NNS(=O)(=O)c2ccccc2)nnn1Nc1cc(Cl)ccc1Cl	932	1170 µM	1.26 µM	71%
Nc1nc2c(ncn2COCCO)c(=O)[nH]1 [ACYCLOVIR]	869	860 µM	0.99 µM	95%
